From ChEMBL document CHEMBL4340542, “Design, synthesis and biological evaluation of 4-aniline-thieno[2,3-d]pyrimidine derivatives as MNK1 inhibitors against renal cell carcinoma and nasopharyngeal carcinoma” (Bioorg Med Chem, 2019)
The source made the active and inactive calls. The rule behind the calls is not given here.

Key:
[1] = molecular target: MAP kinase-interacting serine/threonine-protein kinase 1 (Homo sapiens, UniProt Q9BUB5); assay: Inhibition of human MNK1 using CREBtide substrate by gamma-[32P]-ATP competitive inhibition assay
Sequence of MAP kinase-interacting serine/threonine-protein kinase 1 (Q9BUB5 whole entry): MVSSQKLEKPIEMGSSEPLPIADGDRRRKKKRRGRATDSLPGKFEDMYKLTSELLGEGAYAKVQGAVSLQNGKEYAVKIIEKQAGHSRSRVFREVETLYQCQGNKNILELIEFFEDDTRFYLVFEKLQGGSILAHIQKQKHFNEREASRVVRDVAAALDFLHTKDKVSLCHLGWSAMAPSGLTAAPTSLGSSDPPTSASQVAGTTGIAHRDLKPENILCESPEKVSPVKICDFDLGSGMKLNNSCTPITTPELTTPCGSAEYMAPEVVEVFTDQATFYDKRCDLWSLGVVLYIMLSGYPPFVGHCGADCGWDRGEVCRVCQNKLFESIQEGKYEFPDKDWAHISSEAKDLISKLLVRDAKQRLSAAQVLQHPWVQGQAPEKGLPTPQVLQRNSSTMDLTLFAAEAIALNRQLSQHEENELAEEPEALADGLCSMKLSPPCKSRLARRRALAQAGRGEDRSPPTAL
How it was run: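 Run as the Eurofins KinaseProfiler radiometric assay, competitive with γ-[32P]-ATP. IC50 taken as the mean of independent experiments; the footnote gives two.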

CNE = assay: Cytotoxicity against human CNE1 cells assessed as decrease in cell viability incubated for 24 hrs by MTT assay; format: functional, cell-based
How it was run: (§1)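 IC50 from an 8–10 point concentration gradient by MTT assay. Panel covers renal cell carcinoma and nasopharyngeal carcinoma lines. Values are mean ± SD, n = 3.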

Homo sapiens = species: Homo sapiens; assay: Cytotoxicity against human HNE1 cells assessed as decrease in cell viability incubated for 24 hrs by MTT assay; format: functional, cell-based; how it was run: as §1
SUNE1 = assay: Cytotoxicity against human SUNE1 cells assessed as decrease in cell viability incubated for 24 hrs by MTT assay; format: functional, cell-based; how it was run: as §1
786-0 = assay: Cytotoxicity against human 786-O cells assessed as decrease in cell viability incubated for 24 hrs by MTT assay; format: functional, cell-based; how it was run: as §1
A498 = assay: Cytotoxicity against human A498 cells assessed as decrease in cell viability incubated for 24 hrs by MTT assay; format: functional, cell-based; how it was run: as §1
CNE-2 = assay: Cytotoxicity against human CNE2 cells assessed as decrease in cell viability incubated for 24 hrs by MTT assay; format: functional, cell-based; how it was run: as §1
CAKI-1 = assay: Cytotoxicity against human Caki1 cells assessed as decrease in cell viability incubated for 24 hrs by MTT assay; format: functional, cell-based; how it was run: as §1

| Compound | IC50 [1] [nM] | other results |
| --- | --- | --- |
| Cc1cccc(Nc2ncnc3sc4c(c23)CCN(Cc2ccccc2)C4)c1 | 2110 | – |
| O=S(=O)(c1cccs1)N1CCc2c(sc3ncnc(Nc4cccc(Cl)c4)c23)C1 | 1380 | – |
| O=[N+]([O-])c1ccccc1S(=O)(=O)N1CCc2c(sc3ncnc(Nc4cccc(F)c4)c23)C1 | 1990 | – |
| Clc1cccc(Nc2ncnc3sc4c(c23)CCCC4)c1 | 2430 | – |
| COc1cccc(Nc2ncnc3sc4c(c23)CCN(S(=O)(=O)c2ccc(F)cc2F)C4)c1 | 1880 | – |
| COc1ccc(S(=O)(=O)N2CCc3c(sc4ncnc(Nc5ccc(F)cc5F)c34)C2)cc1 | 830 | Activity (CNE): Active; Activity (Homo sapiens): Active; Activity (SUNE1): Active; Activity (786-0): Active; Activity (A498): Active; Activity (CNE-2): Active; Activity (CAKI-1): Active |
| COc1cc(F)ccc1Nc1ncnc2sc3c(c12)CCN(C(=O)OC(C)(C)C)C3 | 1340 | – |
| COc1ccc(S(=O)(=O)N2CCc3c(sc4ncnc(Nc5cccc(Cl)c5)c34)C2)cc1 | 1400 | – |
| Cc1ccc(Nc2ncnc3sc4c(c23)CCN(Cc2ccccc2)C4)c(Br)c1 | 1570 | – |
| O=S(=O)(c1cccs1)N1CCc2c(sc3ncnc(Nc4ccc(F)cc4F)c23)C1 | 1460 | – |
| COc1cccc(Nc2ncnc3sc4c(c23)CCN(C)C4)c1 | 2290 | – |
| Cc1cccc(Nc2ncnc3sc4c(c23)CCN(S(=O)(=O)c2ccc(F)cc2F)C4)c1 | 2400 | – |
| Cc1ccc(Nc2ncnc3sc4c(c23)CCN(S(=O)(=O)c2ccc(F)cc2F)C4)c(Br)c1 | 1680 | – |
| Cc1ccc(Nc2ncnc3sc4c(c23)CCN(S(=O)(=O)c2cccs2)C4)c(Br)c1 | 1560 | – |
| COc1cccc(Nc2ncnc3sc4c(c23)CCCC4)c1 | 1700 | – |
| Clc1cccc(Nc2ncnc3sc4c(c23)CCN(Cc2ccccc2)C4)c1 | 2290 | – |
| COc1cccc(Nc2ncnc3sc4c(c23)CCN(S(=O)(=O)c2ccccc2[N+](=O)[O-])C4)c1 | 2020 | – |
| Cc1ccc(Nc2ncnc3sc4c(c23)CCN(C)C4)c(Br)c1 | 1650 | – |
| Cc1ccc(Nc2ncnc3sc4c(c23)CCN(S(=O)(=O)c2ccccc2[N+](=O)[O-])C4)c(Br)c1 | 1650 | – |
| CN1CCc2c(sc3ncnc(Nc4ccc(F)cc4F)c23)C1 | 1090 | – |
| CN1CCc2c(sc3ncnc(Nc4ccc(F)cc4Br)c23)C1 | 1470 | – |

| Compound | IC50 [1] [nM] | other results |
| --- | --- | --- |
| Clc1ccc(Nc2ncnc3sc4c(c23)CCCC4)cc1 | 1620 | – |
| Brc1ccc(Nc2ncnc3sc4c(c23)CCN(Cc2ccccc2)C4)cc1 | 1690 | – |
| CC(C)(C)OC(=O)N1CCc2c(sc3ncnc(Nc4ccc(Br)cc4)c23)C1 | 1810 | – |
| COc1ccc(S(=O)(=O)N2CCc3c(sc4ncnc(Nc5ccc(Br)cc5)c34)C2)cc1 | 1070 | Activity (CNE): Active; Activity (Homo sapiens): Active; Activity (SUNE1): Active; Activity (786-0): Active; Activity (A498): Active; Activity (CNE-2): Active; Activity (CAKI-1): Active |
| COc1cccc(Nc2ncnc3sc4c(c23)CCN(Cc2ccccc2)C4)c1 | 1920 | – |
| COc1cc(F)ccc1Nc1ncnc2sc3c(c12)CCN(S(=O)(=O)c1cccs1)C3 | 940 | – |
| COc1ccc(S(=O)(=O)N2CCc3c(sc4ncnc(Nc5cccc(F)c5)c34)C2)cc1 | 1390 | – |
| CN1CCc2c(sc3ncnc(Nc4cccc(Cl)c4)c23)C1 | 1870 | – |
| CC(C)(C)OC(=O)N1CCc2c(sc3ncnc(Nc4ccc(Cl)cc4F)c23)C1 | 2160 | – |
| O=S(=O)(c1ccc(F)cc1F)N1CCc2c(sc3ncnc(Nc4ccc(F)cc4F)c23)C1 | 1100 | – |
| O=S(=O)(c1ccc(F)cc1F)N1CCc2c(sc3ncnc(Nc4cccc(F)c4)c23)C1 | 2020 | – |
| O=[N+]([O-])c1ccccc1S(=O)(=O)N1CCc2c(sc3ncnc(Nc4ccc(Cl)cc4F)c23)C1 | 1260 | – |
| Cc1cccc(Nc2ncnc3sc4c(c23)CCN(C)C4)c1 | 2220 | – |
| COc1cc(F)ccc1Nc1ncnc2sc3c(c12)CCN(S(=O)(=O)c1ccccc1[N+](=O)[O-])C3 | 1100 | – |
| CN1CCc2c(sc3ncnc(Nc4cccc(F)c4)c23)C1 | 2040 | – |
| COc1cccc(Nc2ncnc3sc4c(c23)CCN(S(=O)(=O)c2cccs2)C4)c1 | 2350 | – |
| O=[N+]([O-])c1ccccc1S(=O)(=O)N1CCc2c(sc3ncnc(Nc4ccc(Cl)cc4)c23)C1 | 1650 | – |
| Cc1cccc(Nc2ncnc3sc4c(c23)CCCC4)c1 | 1790 | – |
| O=S(=O)(c1ccc(F)cc1F)N1CCc2c(sc3ncnc(Nc4ccc(F)cc4Br)c23)C1 | 1280 | – |
| Fc1cccc(Nc2ncnc3sc4c(c23)CCN(Cc2ccccc2)C4)c1 | 2080 | – |
| Cc1cccc(Nc2ncnc3sc4c(c23)CCN(C(=O)OC(C)(C)C)C4)c1 | 2500 | – |

| Compound | IC50 [1] [nM] | other results |
| --- | --- | --- |
| Cc1cccc(Nc2ncnc3sc4c(c23)CCN(S(=O)(=O)c2ccccc2[N+](=O)[O-])C4)c1 | 2060 | – |
| COc1cc(F)ccc1Nc1ncnc2sc3c(c12)CCN(Cc1ccccc1)C3 | 1000 | – |
| Clc1ccc(Nc2ncnc3sc4c(c23)CCN(Cc2ccccc2)C4)cc1 | 1540 | – |
| CN1CCc2c(sc3ncnc(Nc4ccc(Br)cc4)c23)C1 | 1690 | – |
| O=S(=O)(c1ccc(F)cc1F)N1CCc2c(sc3ncnc(Nc4cccc(Cl)c4)c23)C1 | 1740 | – |
| Fc1ccc(Nc2ncnc3sc4c(c23)CCN(Cc2ccccc2)C4)c(Br)c1 | 1120 | – |
| CC(C)(C)OC(=O)N1CCc2c(sc3ncnc(Nc4ccc(F)cc4F)c23)C1 | 1620 | – |
| COc1ccc(S(=O)(=O)N2CCc3c(sc4ncnc(Nc5ccc(Cl)cc5)c34)C2)cc1 | 1220 | – |
| COc1ccc(S(=O)(=O)N2CCc3c(sc4ncnc(Nc5ccc(C)cc5Br)c34)C2)cc1 | 1890 | – |
| O=S(=O)(c1ccc(F)cc1F)N1CCc2c(sc3ncnc(Nc4ccc(Cl)cc4F)c23)C1 | 1540 | – |
| COc1cc(F)ccc1Nc1ncnc2sc3c(c12)CCN(S(=O)(=O)c1ccc(F)cc1F)C3 | 930 | – |
| CN1CCc2c(sc3ncnc(Nc4ccc(Cl)cc4F)c23)C1 | 1850 | – |
| COc1ccc(S(=O)(=O)N2CCc3c(sc4ncnc(Nc5cccc(C)c5)c34)C2)cc1 | 1410 | – |
| O=[N+]([O-])c1ccccc1S(=O)(=O)N1CCc2c(sc3ncnc(Nc4cccc(Cl)c4)c23)C1 | 1640 | – |
| COc1ccc(S(=O)(=O)N2CCc3c(sc4ncnc(Nc5ccc(F)cc5Br)c34)C2)cc1 | 1000 | Activity (CNE): Active; Activity (Homo sapiens): Active; Activity (SUNE1): Active; Activity (786-0): Active; Activity (A498): Active; Activity (CNE-2): Active; Activity (CAKI-1): Active |
| COc1ccc(S(=O)(=O)N2CCc3c(sc4ncnc(Nc5cccc(OC)c5)c34)C2)cc1 | 2140 | – |
| Fc1cc(Cl)ccc1Nc1ncnc2sc3c(c12)CCN(Cc1ccccc1)C3 | 1310 | – |
| CC(C)(C)OC(=O)N1CCc2c(sc3ncnc(Nc4ccc(Cl)cc4)c23)C1 | 2240 | – |
| O=[N+]([O-])c1ccccc1S(=O)(=O)N1CCc2c(sc3ncnc(Nc4ccc(F)cc4F)c23)C1 | 1080 | – |
| O=S(=O)(c1cccs1)N1CCc2c(sc3ncnc(Nc4ccc(Br)cc4)c23)C1 | 1390 | – |
| O=S(=O)(c1ccc(F)cc1F)N1CCc2c(sc3ncnc(Nc4ccc(Br)cc4)c23)C1 | 1730 | – |

| Compound | IC50 [1] [nM] | other results |
| --- | --- | --- |
| O=[N+]([O-])c1ccccc1S(=O)(=O)N1CCc2c(sc3ncnc(Nc4ccc(F)cc4Br)c23)C1 | 1160 | – |
| Cc1cccc(Nc2ncnc3sc4c(c23)CCN(S(=O)(=O)c2cccs2)C4)c1 | 2130 | – |
| O=S(=O)(c1cccs1)N1CCc2c(sc3ncnc(Nc4cccc(F)c4)c23)C1 | 1500 | – |
| CC(C)(C)OC(=O)N1CCc2c(sc3ncnc(Nc4cccc(Cl)c4)c23)C1 | 2170 | – |
| O=S(=O)(c1ccc(F)cc1F)N1CCc2c(sc3ncnc(Nc4ccc(Cl)cc4)c23)C1 | 1500 | – |
| Brc1ccc(Nc2ncnc3sc4c(c23)CCCC4)cc1 | 1510 | – |
| Fc1ccc(Nc2ncnc3sc4c(c23)CCN(Cc2ccccc2)C4)c(F)c1 | 1100 | – |
| CN1CCc2c(sc3ncnc(Nc4ccc(Cl)cc4)c23)C1 | 1820 | – |
| CC(C)(C)OC(=O)N1CCc2c(sc3ncnc(Nc4cccc(F)c4)c23)C1 | 2190 | – |
| O=S(=O)(c1cccs1)N1CCc2c(sc3ncnc(Nc4ccc(Cl)cc4)c23)C1 | 1630 | – |
| Fc1cccc(Nc2ncnc3sc4c(c23)CCCC4)c1 | 2180 | – |
| O=[N+]([O-])c1ccccc1S(=O)(=O)N1CCc2c(sc3ncnc(Nc4ccc(Br)cc4)c23)C1 | 1250 | – |
| Cc1ccc(Nc2ncnc3sc4c(c23)CCN(C(=O)OC(C)(C)C)C4)c(Br)c1 | 1700 | – |
| O=S(=O)(c1cccs1)N1CCc2c(sc3ncnc(Nc4ccc(Cl)cc4F)c23)C1 | 1360 | – |
| COc1ccc(S(=O)(=O)N2CCc3c(sc4ncnc(Nc5ccc(Cl)cc5F)c34)C2)cc1 | 1150 | Activity (CNE): Active; Activity (Homo sapiens): Active; Activity (SUNE1): Active; Activity (786-0): Active; Activity (A498): Active; Activity (CNE-2): Active; Activity (CAKI-1): Active |
| O=S(=O)(c1cccs1)N1CCc2c(sc3ncnc(Nc4ccc(F)cc4Br)c23)C1 | 970 | – |
| COc1cccc(Nc2ncnc3sc4c(c23)CCN(C(=O)OC(C)(C)C)C4)c1 | 1950 | – |
| CC(C)(C)OC(=O)N1CCc2c(sc3ncnc(Nc4ccc(F)cc4Br)c23)C1 | 1720 | – |
| COc1cc(F)ccc1Nc1ncnc2sc3c(c12)CCN(C)C3 | 930 | – |
